Source: ChEMBL document CHEMBL3244245, “Aporphines, 21. (1,2) Dopaminergic activity of aporphine and benzylisoquinoline derivatives. Synthesis of 8-hydroxyaporphines and 1-(hydroxybenzyl)-2-n-propyl-1,2,3,4-tetrahydroisoquinolines” (J Med Chem, 1977)
Active and inactive are the calls of the source. The rule behind the calls is not given here.

Experiments:
Rattus norvegicus [1] = species on record: Rattus norvegicus; experiment: Stereotyped behavior in Sprague-Dawley rat pretreated with nialamide assessed as sniffing behavior at 3.125 to 25 µg, bilateral intrastriatal
Rattus norvegicus [2] = species on record: Rattus norvegicus; experiment: Stereotyped behavior in Sprague-Dawley rat pretreated with nialamide assessed as biting behavior at 3.125 to 25 µg, bilateral intrastriatal
Rattus norvegicus [3] = species on record: Rattus norvegicus; experiment: Stereotyped behavior in Sprague-Dawley rat pretreated with nialamide assessed as bilateral behavior at 3.125 to 25 µg, bilateral intrastriatal
Rattus norvegicus [4] = experiment: Behavioral responses in Sprague-Dawley rat with unilateral 6-OHDA lesion of nigrostriatal pathway assessed as bilateral response at 6.25 to 25 […] into caudate-putamen; assay type: functional, organism-based
Outline: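 Guide cannulae implanted chronically; rats used 10-14 days after surgery. Nialamide 100 mg/kg ip given 2 h before injection. Drug dissolved in nitrogen-bubbled distilled water and injected bilaterally into caudate-putamen through injection units 1.5 mm below guide tips. Photocell counts per 5-min period recorded every 10 min up to 7 h. Biting and sniffing scored on intensity scales. Six to twelve rats per dose.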

Rattus norvegicus [5] = experiment: Stereotyped behavior in Sprague-Dawley rat with unilateral 6-OHDA lesion of nigrostriatal pathway assessed as sniffing and repetitive head and limb movements up to 4 mg/kg, sc; assay type: functional, organism-based; design: dose 4 mg/kg
Rattus norvegicus [6] = experiment: Circling behavior in Sprague-Dawley rat with unilateral 6-OHDA lesion of nigrostriatal pathway assessed as number of revolutions performed per min at 0.5 to 2 mg/kg, sc; assay type: functional, organism-based
Outline: (§1)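 Unilateral lesion made with 6-OHDA, 4 µl of 2 µg/µl at 1 µl/min, into medial forebrain bundle area of lateral hypothalamus. Rats tested 7-21 days later. Drug given sc in distilled water with 0.1% sodium metabisulfite. Contralateral circling counted as revolutions per minute. Mean of at least five rats.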

Rattus norvegicus [7] = experiment: Stereotyped behavior in Sprague-Dawley rat with unilateral 6-OHDA lesion of nigrostriatal pathway assessed as continuous biting up to 4 mg/kg, sc; assay type: functional, organism-based; design: dose 4 mg/kg
Rattus norvegicus [8] = species on record: Rattus norvegicus; experiment: Behavioral responses in Sprague-Dawley rat pretreated with nialamide assessed as hyperactivity response at 6.25 to 25 µg direct injection into caudate-putamen
Rattus norvegicus [9] = species on record: Rattus norvegicus; experiment: Stereotyped behavior in Sprague-Dawley rat pretreated with nialamide assessed as hyperactivity behavior at 3.125 to 25 µg, bilateral intrastriatal
Rattus norvegicus [10] = experiment: Antagonism of dopamine-induced hyperactivity in Sprague-Dawley rat with unilateral 6-OHDA lesion of nigrostriatal pathway at 0.1 to 1 mg/kg, sc after 2.5 hrs treated bilateral injection of 50 ug of dopamine into the nucleus accumbens; assay type: functional, organism-based
Outline: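 Rats received nialamide 100 mg/kg ip, then 2 h later 50 µg dopamine bilaterally into the nucleus accumbens. At 2.5 h, at peak hyperactivity, test drug was given sc in water with 0.1% sodium metabisulfite. Locomotion was measured as photocell beam interruptions per 5 min. Five to eight rats were used per dose.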

Rattus norvegicus [11] = experiment: Behavioral responses in Sprague-Dawley rat with unilateral 6-OHDA lesion of nigrostriatal pathway assessed as hyperactivity response at 3.125 to 25 […] into nucleus accumbens; assay type: functional, organism-based
Outline: (§2)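 Guide cannulae implanted chronically; rats used 10-14 days after surgery. Nialamide 100 mg/kg ip given 2 h before injection. Drug in nitrogen-bubbled distilled water injected bilaterally into nucleus accumbens through units 2.5 mm below guide tips. Hyperactivity counted as photocell interruptions per 5-min period, recorded every 10 min up to 7 h. Biting and sniffing scored on intensity scales. Six to twelve rats per dose.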

Rattus norvegicus [12] = experiment: Circling behavior in Sprague-Dawley rat with unilateral 6-OHDA lesion of nigrostriatal pathway assessed as number of revolutions performed per min at 0.25 to 4 mg/kg, sc; assay type: functional, organism-based
Outline: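 Unilateral lesion made by infusing 4 µl 6-OHDA at 1 µl/min into the medial forebrain bundle in the lateral hypothalamus. Rats were tested 7-21 days later with drug given sc in distilled water containing 0.1% sodium metabisulfite. Contralateral circling was counted as revolutions per min. Values are the mean of at least five rats.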

Rattus norvegicus [13] = experiment: Stereotyped behavior in Sprague-Dawley rat with unilateral 6-OHDA lesion of nigrostriatal pathway assessed as continuous biting at 0.5 to 4 mg/kg, sc; assay type: functional, organism-based
Rattus norvegicus [14] = species on record: Rattus norvegicus; experiment: Stereotyped behavior in Sprague-Dawley rat pretreated with nialamide assessed as biting behavior at 25 µg, bilateral intrastriatal
Rattus norvegicus [15] = species on record: Rattus norvegicus; experiment: Behavioral responses in Sprague-Dawley rat pretreated with nialamide assessed as hyperactivity response at 25 µg, bilateral intrastriatal
Rattus norvegicus [16] = experiment: Stereotyped behavior in Sprague-Dawley rat with unilateral 6-OHDA lesion of nigrostriatal pathway assessed as biting behavior at 3.125 to 25 […] into nucleus accumbens; assay type: functional, organism-based
Outline: as §2

Rattus norvegicus [17] = experiment: Stereotyped behavior in Sprague-Dawley rat with unilateral 6-OHDA lesion of nigrostriatal pathway assessed as continuous biting at 0.1 mg/kg, sc; assay type: functional, organism-based; design: dose 0.1 mg/kg
Rattus norvegicus [18] = experiment: Stereotyped behavior in Sprague-Dawley rat with unilateral 6-OHDA lesion of nigrostriatal pathway assessed as sniffing and repetitive head and limb movements at 0.0063 to 0.05 mg/kg, sc; assay type: functional, organism-based
Rattus norvegicus [19] = experiment: Stereotyped behavior in Sprague-Dawley rat with unilateral 6-OHDA lesion of nigrostriatal pathway assessed as sniffing behavior at 25 […] into nucleus accumbens; assay type: functional, organism-based
Outline: as §2

Rattus norvegicus [20] = experiment: Stereotyped behavior in Sprague-Dawley rat with unilateral 6-OHDA lesion of nigrostriatal pathway assessed as maximal biting behavior at 25 […] into nucleus accumbens; assay type: functional, organism-based
Outline: as §2

Rattus norvegicus [21] = experiment: Antagonism of dopamine-induced hyperactivity in sc dosed Sprague-Dawley rat with unilateral 6-OHDA lesion of nigrostriatal pathway after 2.5 hrs treated bilateral injection of 50 ug of dopamine into the nucleus accumbens; assay type: functional, organism-based
Outline: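 Rats pretreated with nialamide 100 mg/kg ip; 2 h later, 50 µg dopamine bilaterally into nucleus accumbens. At 2.5 h, at peak hyperactivity, test drug given sc in distilled water with 0.1% sodium metabisulfite. Activity read as photocell beam interruptions per 5-min period. Five to eight rats per dose.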

Rattus norvegicus [22] = species on record: Rattus norvegicus; experiment: Stereotyped behavior in Sprague-Dawley rat pretreated with nialamide assessed as sniffing behavior at 25 µg, bilateral intrastriatal
Rattus norvegicus [23] = experiment: Circling behavior in sc dosed Sprague-Dawley rat with unilateral 6-OHDA lesion of nigrostriatal pathway assessed as number of revolutions performed per min; assay type: functional, organism-based
Outline: as §1

Rattus norvegicus [24] = species on record: Rattus norvegicus; experiment: Stereotyped behavior in Sprague-Dawley rat with unilateral 6-OHDA lesion of nigrostriatal pathway assessed as continuous biting; assay type: functional, organism-based
Rattus norvegicus [25] = experiment: Stereotyped behavior in Sprague-Dawley rat with unilateral 6-OHDA lesion of nigrostriatal pathway assessed as continuous biting at 2 mg/kg, sc; assay type: functional, organism-based; design: dose 2 mg/kg
Rattus norvegicus [26] = experiment: Stereotyped behavior in Sprague-Dawley rat with unilateral 6-OHDA lesion of nigrostriatal pathway assessed as biting behavior at 25 to 50 […] into caudate-putamen; assay type: functional, organism-based
Outline: (§3)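 Nialamide 100 mg/kg ip was given 2 h beforehand. Drug was dissolved in nitrogen-bubbled water and injected bilaterally through chronic guide cannulae 10-14 days after surgery. Injection units extended 1.5 mm (caudate-putamen) or 2.5 mm (nucleus accumbens) below the guides. Biting and sniffing were scored in photocell boxes, and hyperactivity was counted as beam interruptions per 5 min, recorded every 10 min for up to 7 h. Six to twelve rats were used per dose.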

Rattus norvegicus [27] = experiment: Behavioral responses in Sprague-Dawley rat with unilateral 6-OHDA lesion of nigrostriatal pathway assessed as hyperactivity response at 6.25 to 50 […] direct injection into nucleus accumbens; assay type: functional, organism-based
Outline: as §3

Rattus norvegicus [28] = experiment: Stereotyped behavior in Sprague-Dawley rat with unilateral 6-OHDA lesion of nigrostriatal pathway assessed as biting behavior at 6.25 to 50 […] into nucleus accumbens; assay type: functional, organism-based
Outline: as §3

Rattus norvegicus [29] = species on record: Rattus norvegicus; experiment: Stereotyped behavior in Sprague-Dawley rat pretreated with nialamide assessed as sniffing behavior at 50 µg, bilateral intrastriatal
Rattus norvegicus [30] = experiment: Stereotyped behavior in Sprague-Dawley rat with unilateral 6-OHDA lesion of nigrostriatal pathway assessed as maximal sniffing and repetitive head and limb movements at 0.5 mg/kg, sc; assay type: functional, organism-based; design: dose 0.5 mg/kg
Rattus norvegicus [31] = experiment: Stereotyped behavior in sc dosed Sprague-Dawley rat with unilateral 6-OHDA lesion of nigrostriatal pathway assessed as sniffing and repetitive head and limb movements; assay type: functional, organism-based
Rattus norvegicus [32] = experiment: Stereotyped behavior in Sprague-Dawley rat with unilateral 6-OHDA lesion of nigrostriatal pathway assessed as sniffing behavior at 6.25 to 50 […] into nucleus accumbens; assay type: functional, organism-based
Outline: as §3

Row | SMILES | Activity (Rattus norvegicus [1]) | Activity (Rattus norvegicus [2]) | Activity (Rattus norvegicus [3]) | Activity (Rattus norvegicus [4]) | Activity (Rattus norvegicus [5]) | Activity (Rattus norvegicus [8]) | Activity (Rattus norvegicus [9]) | inhibition (Rattus norvegicus [10]) | Activity (Rattus norvegicus [11]) | Activity (Rattus norvegicus [12]) | also measured
1 | CCCN1CCc2cccc3c2C1Cc1ccc(O)cc1-3 (stereo unspecified) | inactive | inactive | inactive | inactive | inactive | inactive | inactive | inactive | inactive |  | Activity (Rattus norvegicus [6]): Dose-dependent effect; Activity (Rattus norvegicus [7]): Active
2 | CCCN1CCc2ccccc2C1Cc1ccc(O)c(O)c1 (racemic) | inactive | inactive | inactive | inactive | inactive | inactive | inactive | inactive | inactive | inactive | Activity (Rattus norvegicus [13]): inactive
3 | CCCN1CCc2cccc3c2C1Cc1c(O)cccc1-3 (racemic) | inactive | inactive | inactive | inactive | inactive | inactive | inactive | inactive | inactive | inactive | Activity (Rattus norvegicus [7]): Active
4 | CCCN1CCc2ccccc2C1Cc1ccc(O)cc1 (racemic) | inactive | inactive | inactive | inactive | inactive | inactive | inactive | inactive | inactive | inactive | Activity (Rattus norvegicus [13]): inactive
5 | CCCN1CCc2cccc3c2[C@H]1Cc1ccc(O)c(O)c1-3 |  |  |  | inactive |  | inactive |  |  | inactive |  | Activity (Rattus norvegicus [14]): Active; Activity (Rattus norvegicus [15]): inactive; Activity (Rattus norvegicus [16]): Active; Activity (Rattus norvegicus [17]): Active; Activity (Rattus norvegicus [18]): Active; Activity (Rattus norvegicus [19]): Active; Activity (Rattus norvegicus [20]): Active; inhibition (Rattus norvegicus [21]): Dose-dependent effect; Activity (Rattus norvegicus [22]): Active; Activity (Rattus norvegicus [23]): Dose-dependent effect
6 | CN1CCc2cccc3c2C1Cc1c(O)cccc1-3 (racemic) |  |  |  | inactive |  | inactive |  |  |  |  | 
7 | CN1CCc2cccc3c2[C@H]1Cc1ccc(O)c(O)c1-3 |  |  |  | inactive |  | inactive |  | inactive |  |  | Activity (Rattus norvegicus [24]): Dose-dependent effect; Activity (Rattus norvegicus [25]): Active; Activity (Rattus norvegicus [26]): Active; Activity (Rattus norvegicus [27]): Active; Activity (Rattus norvegicus [28]): Active; Activity (Rattus norvegicus [29]): inactive; Activity (Rattus norvegicus [30]): Active; Activity (Rattus norvegicus [31]): Dose-dependent effect; inhibition (Rattus norvegicus [21]): Dose-dependent effect; Activity (Rattus norvegicus [32]): Active; Activity (Rattus norvegicus [23]): Dose-dependent effect
8 | NCCc1ccc(O)c(O)c1 |  |  |  | Active |  | Active |  |  |  |  | Activity (Rattus norvegicus [27]): inactive
